Assay outcomes as filed in PubChem BioAssay.
M4 antag: blocks acetylcholine activation of human M4 receptor | CHO-hM4 cells, ACh EC80, Fluo-8 calcium fluorescence | P08173 | inhibition, % at 3 µM | 360,000 compounds, 0.73% hits;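 active means inhibition above its plate's cutoff, the mean inhibition of sample wells plus 3 SD, cut at about 27% in these data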;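 further: 0% = acetylcholine EC80 with DMSO and 100% = DMSO without agonist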
Target sequence (P08173 whole entry, looked up): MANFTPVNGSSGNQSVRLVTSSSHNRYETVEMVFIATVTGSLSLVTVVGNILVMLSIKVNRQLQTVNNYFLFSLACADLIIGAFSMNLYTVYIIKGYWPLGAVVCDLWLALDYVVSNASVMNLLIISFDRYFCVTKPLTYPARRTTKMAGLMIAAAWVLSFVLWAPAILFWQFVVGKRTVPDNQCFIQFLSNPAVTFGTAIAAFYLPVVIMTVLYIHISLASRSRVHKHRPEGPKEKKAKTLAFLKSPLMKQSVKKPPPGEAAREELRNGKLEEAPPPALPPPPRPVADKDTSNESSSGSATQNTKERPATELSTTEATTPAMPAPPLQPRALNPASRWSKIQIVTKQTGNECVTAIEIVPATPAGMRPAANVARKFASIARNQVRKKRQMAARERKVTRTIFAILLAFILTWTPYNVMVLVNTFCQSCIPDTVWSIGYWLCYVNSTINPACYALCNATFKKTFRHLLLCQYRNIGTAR
CHRM4 PAM: potentiates acetylcholine response at human M4 receptor; P08173; CHO-K1 hM4/Gqi5, Fluo-8 calcium fluorescence, ACh EC20; 0% = ACh EC20, 100% = maximal ACh; activation, % at 3 µM; 360,000 compounds, 0.4% hits;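 active means activation above its plate's cutoff, the mean activation of sample wells plus 3 SD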
CHRM5 agonist: agonists of human muscarinic M5 receptor (CHRM5); P08912; CHO-K1 hM5 cells, Fluo-8 calcium fluorescence; 0% DMSO wells, 100% maximal acetylcholine response; activation, % at 3 µM; 360,000 compounds, 0.19% hits;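 active means activation above the run's mean over test compounds plus 3 SD, cut at about 23% in these data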;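 further: signal is peak over basal fluorescence ratio across the kinetic read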
CHRM5 PAM: potentiates acetylcholine response at human M5 receptor; CHO-K1 hM5, Fluo-8 calcium, ACh EC20 PAM; 0% = ACh EC20, 100% = ACh EC100; activation, % at 3 µM; P08912; 360,000 compounds, 0.3% hits;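 active means activation above the run cutoff, the mean activation of all test compounds plus 3 SD, cut at about 18% in these data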
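Probe or stimulus: acetylcholine, EC20 level; Assay system: human M5 receptor in CHO-K1 cells; Schedule: compound preincubation 140 s before EC20 acetylcholine addition; Technique: intracellular calcium via Fluo-8 fluorescence; Dosing: single-point, 3 µM nominal; Read-out basis: percent activation from peak-over-basal fluorescence ratio, scaled EC20-to-EC100 acetylcholine; Repeats: one well per compound, no replicates.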
M5 antag: antagonists of human muscarinic M5 receptor (CHRM5); CHO-hM5 cells, Fluo-8 calcium fluorescence, ACh EC80; 360,000 compounds, 0.59% hits; AID 624040; P08912; inhibition, % at 3 µM;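 active means inhibition above a per-plate cutoff, the mean of that plate's test compounds plus 3 SD, cut at about 27% in these data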;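 further: 0% = acetylcholine EC80 with DMSO and 100% = DMSO without agonist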
M4 ag: agonists of human muscarinic M4 receptor (CHRM4); P08173; CHO-K1 hM4/Gqi5, Fluo-8 calcium fluorescence; vehicle 0%, full acetylcholine response 100%; activation, % at 3 µM; 360,000 compounds, 0.14% hits;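 active means activation above the run mean over all test wells plus 3 SD, cut at about 32% in these data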;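 further: peak over basal fluorescence ratio per well then scaled between controls; 0% = DMSO wells and 100% = acetylcholine at EC100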
Numbers without * were called inactive. An excerpt weighted towards active compounds, which were near 1.8% of everything screened.

SMILES	M4 antag	CHRM4 PAM	CHRM5 agonist	CHRM5 PAM	M5 antag	M4 ag
N=C1N(/N=C/c2ccccc2)C(=Nc2ccccc2)C(=S)N1c1ccccc1	54.9*	-25.7	-2.0	-0.4	-4.0	0.9
CCN1/C(=c2/s/c(=C3/C(=O)N(c4ccccc4)N=C3C)n(CC)c2=O)C=Cc2ccccc21	-1.3	-6.0	2.1	1.1	12.1	0.7
Cc1ccc(-c2c[n+](CC(=O)N3c4ccccc4Sc4ccccc43)c3n2CCC3)cc1	99.0*	-16.9	-8.3	-20.5	99.6*	-0.2
Cc1nnc(NC(=O)c2sc3nc(-c4cccs4)cc(C(F)(F)F)c3c2N)s1	6.7	-12.1	11.7	-6.6	15.5	33.6*
O=c1c2ccccc2nc2n1CCS2	6.7	3.3	-3.7	-5.8	3.9	-0.4
CC1CN(C(=O)c2ccc(NS(=O)(=O)c3ccc(C(C)(C)C)cc3)cc2)CC(C)O1 (stereo not given)	12.0	-5.7	47.9*	-4.5	1.8	33.2*
CCN(C(=O)COC(=O)/C=C/c1c(C)nn(Cc2ccc(C)cc2)c1C)C1CCS(=O)(=O)C1 (stereo not given)	3.6	0.0	1.5	3.2	4.0	0.7
CCN(CC)C1=NC=CC(c2ccccc2)=CC1C (stereo not given)	39.1*	-32.4	-7.3	-12.3	8.2	1.7
COc1ccc(C(C)=O)cc1COC(=O)CSCC(=O)Nc1ccc(C)cc1	26.4*	-4.4	-0.5	-3.0	2.1	0.7
O=C(/C=C/c1ccccc1)CC(O)(c1ccccc1)C(F)(F)C(F)F (stereo not given)	46.9*	-32.7	-5.9	-9.5	6.6	-2.0
CN(Cc1ccc(Cl)cc1)C(=O)COC(=O)CSc1ccc([N+](=O)[O-])cc1	8.2	-5.0	-1.1	-7.6	0.6	4.1
Cc1onc(-c2c(F)cccc2Cl)c1C(=O)Nc1nnc(C(F)(F)F)s1	1.3	-3.0	6.4	-11.5	29.0*	14.5
CCCCCCCCCCCCN1[C@@H](CC(=O)OC)c2cc(F)ccc2S1(=O)=O	-5.3	30.0*	-1.2	-3.8	6.9	2.0
C[C@@H]1CC=C[C@H]2[C@H]1C(=O)N(Cc1ccccc1)[C@H]2c1ccc2ccccc2c1	-1.9	-3.8	4.3	0.9	5.4	0.0
CCOC(=O)Cc1csc(NC(=O)COc2ccc(N(C)S(=O)(=O)c3ccc(C)cc3)cc2)n1	4.2	-11.1	-4.1	-47.8	8.4	11.6
CC1CCCN(C(=O)Cn2nnc(-c3ccc(S(C)(=O)=O)cc3)n2)C1 (stereo not given)	2.1	-1.0	2.2	0.3	-1.6	1.2
COc1cccc(-c2sc3ccccc3c2-c2ccc(OCCN3CCCCC3)cc2)c1	33.6*	8.7	-5.1	-1.2	15.0	5.1
COc1ccc(C(=O)C2CCCN(Cc3nc4ccccc4nc3C)C2)cc1OC (stereo not given)	-8.2	-2.1	-3.8	0.1	-3.4	0.8
CCN(CC)CCCNC(=O)C1c2ccccc2Oc2ccccc21	15.8	-12.3	-12.5	-35.2	27.6*	1.1
Cc1c(C(=O)NCCC#N)sc(=O)n1Cc1ccc(C(=O)N(C)C)cc1	-0.6	2.2	0.9	-5.7	3.2	0.1
COc1ccccc1CNC(=O)C1=CCN(S(=O)(=O)c2ccc(C)cc2)CC1	24.0	4.8	0.9	19.2*	-0.7	1.7
CC(C)(C)CC(C)(C)NC(=O)c1ccccc1	-6.2	2.4	3.2	0.9	4.8	0.6
COc1ccc(CCN2CCCC(CN(C)C(=O)c3ccoc3)C2)cc1 (stereo not given)	-2.9	1.1	-7.9	-3.5	14.5	0.4
CCCC1(C(=O)OCC)NC(c2cc(OC)c(OC)c(OC)c2)C2C(=O)N(CC)C(=O)C21 (stereo not given)	-2.7	34.7*	1.2	-1.4	-4.7	1.8
COc1cc2nc(N3CCN(C(=O)C4COc5ccccc5O4)CC3)nc(N)c2cc1OC (stereo not given)	29.5*	-11.4	1.3	-7.1	2.8	5.2
SMILES	M4 antag	CHRM4 PAM	CHRM5 agonist	CHRM5 PAM	M5 antag	M4 ag
COc1ccc(-c2nn(-c3ccccc3)cc2C(=O)NC(=S)Nc2cc(Cl)ccc2Cl)cc1	-0.7	26.7	5.5	22.1*	-15.8	2.1
CC(C)(C)NC(=O)Cn1nnc(-c2ccccc2NC(=O)c2cnccn2)n1	-4.8	5.8	-1.8	11.9	-4.0	1.2
O=C(c1ccccc1)N1CCN(C(=O)c2ccc3c(c2)OCCO3)CC1	7.0	-4.9	3.2	4.7	6.5	0.3
C=CCn1c(=N)n(CC(O)c2ccco2)c2ccccc21 (stereo not given)	13.8	16.8*	-1.7	29.0*	8.1	1.2
COC(=O)[C@H](Cc1ccccc1)NC(=O)/C=C/[C@H]1O[C@@H](n2cc(C)c(=O)[nH]c2=O)C[C@@H]1O	13.1	-0.7	1.4	1.3	11.8	0.6
O=C(COC(=O)CCC(=O)c1ccc(F)cc1)NCCc1ccccc1	2.4	-0.6	2.7	9.0	13.6	1.4
CC(C)(O)C#Cc1ccc(CN2CCN(C3CCCC3)C(CCO)C2)cc1 (stereo not given)	27.8*	-43.8	-15.1	7.4	-2.0	1.1
O=C(NCC(F)(F)F)c1ccc2sc([C@@H]3O[C@H](CO)[C@H](O)[C@H](O)[C@H]3O)nc2c1	-9.4	4.8	0.0	1.0	-5.8	0.6
COCCNC(=O)C1(C)CCCN(Cc2ccc(-n3ccnc3)cc2)C1 (stereo not given)	-4.5	1.2	-1.4	-8.8	9.7	0.4
Clc1ccc(-n2c(SC/C=C/c3ccccc3)nnc2-c2cccnc2)cc1	11.8	1.0	0.3	-2.7	-2.5	4.2
Cc1ccc(C)c(OC(=O)c2cccc(S(=O)(=O)N3CCN(C)CC3)c2)c1	-0.3	-2.8	-0.2	-0.8	4.0	6.1
N#Cc1c(-c2ccccc2Cl)cc(C2CC2)nc1N	-14.0	7.5	55.8*	2.2	-3.1	61.5*
COc1ccc(CCNC(=O)c2ccc(CSc3ccc(Cl)cc3)o2)cc1OC	30.4*	-13.0	4.3	-25.2	22.3	22.5
O=C(COc1ccc(Cl)cc1)N(Cc1ccc(F)cc1)C1CCS(=O)(=O)C1 (stereo not given)	12.4	1.4	1.1	7.0	-4.5	2.4
COC(=O)C1=CN(c2ccc3c(c2)OCO3)C(N)=C(C#N)C1c1ccccc1 (stereo not given)	4.2	-1.7	-0.2	0.6	-9.5	1.9
CCCCC(c1nc2ccccc2[nH]1)n1c(=O)c(-c2ccccc2)nc2cc(C)c(C)cc21 (stereo not given)	-2.3	20.9*	0.3	-4.0	10.9	2.1
O=c1cc(-c2ccccc2)oc2cc(O)ccc12	-5.6	1.4	0.8	5.6	1.8	2.1
CCOC(=O)C1=C(C)NC(C)=C(C(=O)OCC)C1C(=O)OCC(=O)NCc1ccc(F)cc1	-9.2	-2.1	-5.3	-10.3	7.4	11.8
CCCN1CCC(NC(=O)CC2C(=O)NCCN2Cc2cccc(OC)c2)CC1 (stereo not given)	2.8	-2.4	-6.5	-4.5	17.2	0.5
COc1ccc(Cc2nnc(SCC(=O)Nc3ccc(C)cc3)n(N)c2=O)cc1	-12.4	4.6	-10.3	-33.3	101.1*	3.9
O=C(CNC(=O)c1nc[nH]c1C(=O)N1CCNCC1)OCc1ccccc1	-8.6	8.3	6.2	4.0	-14.7	1.4
CCN(CC)CCNC(=O)Cn1ncc2ccccc2c1=O	0.3	18.4	8.0	20.4*	-10.7	0.4
COC(=O)C[C@H]1C[C@H]2c3cc(NC(=O)Cc4ccncc4)ccc3O[C@H]2[C@@H](CO)O1	7.0	-0.9	0.4	-3.3	11.7	0.5
